ChEMBL document CHEMBL1128184, “Topoisomerase II-mediated DNA cleavage by adocia- and xestoquinones from the Philippine sponge Xestospongia sp” (J Med Chem, 1995)
pIC50: −log10 of the molar value.

How the values were obtained:
[1] = molecular target: T1, DNA topoisomerase 2 (Drosophila melanogaster) (UniProt P15348); experiment: Inhibition of commercially obtained pure Drosophila Topoisomerase II in catalytic DNA unwinding.
T1 sequence (whole entry): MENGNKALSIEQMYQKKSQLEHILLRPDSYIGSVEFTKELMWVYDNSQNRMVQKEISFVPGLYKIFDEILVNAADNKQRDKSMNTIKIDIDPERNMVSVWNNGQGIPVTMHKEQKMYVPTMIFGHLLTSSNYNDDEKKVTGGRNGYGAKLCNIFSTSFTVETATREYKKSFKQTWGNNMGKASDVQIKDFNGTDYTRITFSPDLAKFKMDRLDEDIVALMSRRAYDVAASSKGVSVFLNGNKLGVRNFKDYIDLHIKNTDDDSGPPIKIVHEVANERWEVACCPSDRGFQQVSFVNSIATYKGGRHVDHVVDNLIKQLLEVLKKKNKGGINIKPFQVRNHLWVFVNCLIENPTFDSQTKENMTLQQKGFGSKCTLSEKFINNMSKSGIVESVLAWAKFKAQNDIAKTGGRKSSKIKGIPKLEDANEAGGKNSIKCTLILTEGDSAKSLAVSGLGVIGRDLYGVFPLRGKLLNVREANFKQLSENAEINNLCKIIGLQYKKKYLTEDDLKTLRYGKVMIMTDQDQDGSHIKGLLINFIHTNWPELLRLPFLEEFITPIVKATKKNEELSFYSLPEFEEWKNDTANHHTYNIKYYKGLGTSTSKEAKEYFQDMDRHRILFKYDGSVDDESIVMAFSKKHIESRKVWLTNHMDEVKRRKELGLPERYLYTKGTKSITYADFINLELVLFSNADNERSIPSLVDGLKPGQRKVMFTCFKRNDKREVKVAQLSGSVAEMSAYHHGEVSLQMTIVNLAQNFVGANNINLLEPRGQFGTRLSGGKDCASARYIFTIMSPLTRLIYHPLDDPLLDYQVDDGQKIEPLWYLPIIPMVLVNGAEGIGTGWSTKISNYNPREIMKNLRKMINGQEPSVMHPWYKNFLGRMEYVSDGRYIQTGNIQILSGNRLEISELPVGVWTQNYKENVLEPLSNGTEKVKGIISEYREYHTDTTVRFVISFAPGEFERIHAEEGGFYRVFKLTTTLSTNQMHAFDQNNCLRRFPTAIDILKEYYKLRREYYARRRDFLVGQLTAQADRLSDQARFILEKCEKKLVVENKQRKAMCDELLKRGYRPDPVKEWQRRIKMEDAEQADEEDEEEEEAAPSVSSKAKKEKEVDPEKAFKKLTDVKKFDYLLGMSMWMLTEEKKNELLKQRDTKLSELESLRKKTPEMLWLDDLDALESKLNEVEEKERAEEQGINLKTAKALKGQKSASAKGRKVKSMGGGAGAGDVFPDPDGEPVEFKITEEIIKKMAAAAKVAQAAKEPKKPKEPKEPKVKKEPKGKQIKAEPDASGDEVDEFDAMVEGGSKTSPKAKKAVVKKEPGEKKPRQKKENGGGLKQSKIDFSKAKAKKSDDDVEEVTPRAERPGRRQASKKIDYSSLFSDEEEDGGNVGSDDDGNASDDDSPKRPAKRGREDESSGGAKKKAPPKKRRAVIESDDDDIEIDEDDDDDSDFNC
How it was run: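 Relaxation assay with supercoiled pBR322 (0.5 μg) and pure Drosophila topoisomerase II at 3 units per reaction. Buffer: 50 mM Tris-HCl pH 8.0, 120 mM KCl, 10 mM MgCl2, 1 mM ATP, 0.5 mM DTT, 30 μg/mL BSA. Drug added in DMSO.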

XRS6 = experiment: Cytotoxicity against CHO cell line xrs6; format: functional, cell-based; settings: Cricetulus griseus
How it was run: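 MTT assay on DNA double-strand-break repair-deficient CHO xrs-6 cells grown in αMEM with serum, seeded at 60 000 cells/well and allowed to attach 4 h. Drug added from DMSO stock, final DMSO 1% or less, four replicate wells per dose. Exposure 18 h, then drug-free medium. Absorbance at 540 nm, compared against DMSO-only wells to give percent growth inhibition.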

[2] = Ratio of BR1 IC50 to xrs-6 IC50; format: functional
How it was run: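 MTT assay run in parallel on repair-competent CHO BR1 (40 000 cells/well) and repair-deficient xrs-6 (60 000 cells/well), both in αMEM with serum. 4 h attachment, then 18 h drug exposure from DMSO (final 1% or less), then drug-free medium. Four wells per dose, A540 against DMSO controls. The ratio is the BR1 IC50 divided by the xrs-6 IC50.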

HCT-116 = experiment: Cytotoxicity against HCT116 cells.; format: functional, cell-based; settings: Homo sapiens
How it was run: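 HCT 116 human colon tumour cells in McCoy's medium with 10% FBS, seeded at 40 000 cells/well and allowed 4 h to attach. Drug added in DMSO (0.5%), 3 days continuous exposure, four replicate wells per dose. MTT (5 mg/mL in PBS) added for 4 h, formazan dissolved in acidic 2-propanol, A540 read against DMSO controls for percent growth inhibition.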

[3] = molecular target: DNA topoisomerase II (Homo sapiens) (UniProt P11388+Q02880); experiment: In vitro inhibition of partially purified human ovarian carcinoma topoisomerase II of kDNA decatenation; format: protein assay
How it was run: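 Decatenation of kinetoplast DNA (0.2 μg) by one unit of partially purified human ovarian carcinoma topoisomerase II in 50 mM Tris-HCl pH 8.0, 120 mM KCl, 10 mM MgCl2, 1 mM ATP, 0.5 mM DTT, 30 μg/mL BSA. Compound added in DMSO. Stopped with sarkosyl stop buffer, 1% agarose/ethidium gel, UV visualization. Value is the concentration apparently inhibiting 90% of monomer-length kDNA production.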

SMILES | IC90 [1] | pIC50 (XRS6) | Ratio [2] | pIC50 (HCT-116) | IC90 [3]
COc1cc([C@@H]2c3cc4c(cc3[C@@H](O[C@@H]3O[C@@H]5CO[C@@H](C)O[C@H]5[C@H](O)[C@H]3O)[C@H]3COC(=O)[C@H]23)OCO4)cc(OC)c1O [ETOPOSIDE] | 85 µM | 6.85 | 7 | – | –
COC1=CC(=O)c2cc3c(cc2C1=O)C(=O)c1occ2c1[C@@]3(C)CCC2 | – | 5.37 | 3 | 4.55 | –
O=C1c2c(O)ccc(O)c2C(=O)c2c(NCCNCCO)ccc(NCCNCCO)c21 [MITOXANTRONE] | 56 µM | 9.00 | – | – | –
C[C@@]12CCCc3coc(c31)C(=O)c1cc3c(cc12)C(=O)C=C(NCCS(=O)(=O)O)C3=O | – | < 3.54 | – | < 3.84 | –
C[C@@]12CCCc3coc(c31)C(=O)c1cc3c(cc12)C(=O)C1=C(NCCS1(=O)=O)C3=O [ADOCIAQUINONE B] | 78 µM | 4.64 | 3 | 4.68 | < 11 µM
C[C@@]12CCCc3coc(c31)C(=O)c1cc3c(cc12)C(=O)C(Cl)=C(O)C3=O | – | 4.57 | 4.5 | 4.48 | –
C[C@@]12CCCc3coc(c31)C(=O)c1cc3c(cc12)C(=O)/C(=N/CCS(=O)(=O)O)C=C3O | – | < 3.54 | – | < 3.84 | –
COC1=CC(=O)c2cc3c(cc2C1=O)[C@]1(C)CCCc2coc(c21)C3=O | – | 5.37 | 3 | 4.55 | –
C[C@@]12CCCc3coc(c31)C(=O)c1cc3c(cc12)C(=O)C(=O)C(Cl)=C3O | – | 4.57 | 4.5 | 4.48 | –
C[C@@]12CCCc3coc(c31)C(=O)c1cc3c(cc12)C(=O)C1=NCCS(=O)(=O)C1=C3O [ADOCIAQUINONE A] | – | 4.11 | 3 | 4.62 | –
COc1cc(NS(C)(=O)=O)ccc1Nc1c2ccccc2nc2ccccc12 [AMSACRINE] | – | 6.62 | 4 | – | –
